# High-throughput results from PubChem.
# dFosB act-1 – activators of mouse delta FosB homodimer | activation, % at 25 µM | purified delta FosB, TAMRA-CDK5 oligo fluorescence polarization; percent of positive-control signal above neutral wells | AID 493131 | P13346 | 340,000 compounds, 0.99% hits;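 active means mean activation above about 17%, with every replicate also reaching it, limit read from the data, passing the limit was not always enough; inconclusive means only one of the two conditions met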
# CDK5 inh – CDK5/p35 (human) kinase inhibition. 330,000 compounds, 0.01% hits. Q00535+Q15078. inhibition, % at 10 µM. Recombinant CDK5/p35, ADP-Glo luminescence, 60 min;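 active means highest replicate inhibition of at least 50% and at least 75% of replicates reaching 50%; inconclusive means only one of the two criteria met; inactive means both criteria failed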;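 further: plate controls were DMSO neutral control for no effect and GW8510 at 10 µM for full effect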
# SR-BI uptake up – enhances SR-BI lipid uptake from DiI-HDL. CHO ldlA[mSR-BI] cells, DiI-HDL uptake fluorescence, 3 h; 100 = double the neutral-control signal. activation, % at 12.5 µM. 320,000 compounds, 0.096% hits. AID 504775;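 active means mean replicate activation of at least 60% and every replicate at or above 60%; inconclusive means mean or all-replicate condition met, but not both; inactive means mean below 60% and not all replicates reaching 60%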;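 further: 0% = median plate neutral-control signal and 100% = twice that signal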
#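 Test system: SR-BI-overexpressing, LDLR-lacking CHO cells. Measured by: DiI fluorescence, bottom read. Medium: Ham's F12 with 0.5% BSA, HEPES 25 mM, pH 7.4. Timing: 3 h uptake period with compound, 37 °C.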
# PKA-R1A act – activates the PKA-R1A holoenzyme complex; 340,000 compounds, 0.083% hits; activation, % at 11.4 µM; PKA-R1A dissociation, Cy5-IP20 fluorescence polarization; scaled: DMSO 0%, 113 µM cGMP 100%; P00514+P68181;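 active means percent activation above the mean of all tested compounds plus 3 SD, cut at about 19% in these data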;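 further: higher means more PKAc released from R1A so a rise in polarization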
# PKA-R2B activ – PKA-R2B complex activation; PKA-R2B holoenzyme dissociation, Cy5-IP20 fluorescence polarization; R2B truncated from residue 108, S112A mutant; 0% DMSO only, 100% 113 µM cGMP; AID 504700; 340,000 compounds, 0.079% hits; activation, % at 11.4 µM; P22694+P31323;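 active means activation above a cutoff set at the mean over all compounds plus 3 SD, cut at about 18% in these data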;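 further: higher means more holoenzyme dissociation and a rise in polarization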
# SR-BI DiI inh – mouse SR-BI HDL lipid transfer inhibition. Q61009. ldlA[mSR-BI] CHO cells, DiI-HDL uptake fluorescence, 3 h. inhibition, % at 12.5 µM. 320,000 compounds, 0.96% hits;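 active means mean replicate inhibition of at least 70% and a set share of replicates each scoring 70 or more; inconclusive means meets just one of the two criteria; inactive means fails both criteria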;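 further: 0% = median of neutral control wells and 100% = median of positive control wells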
# Target sequence (Q61009 whole entry, looked up): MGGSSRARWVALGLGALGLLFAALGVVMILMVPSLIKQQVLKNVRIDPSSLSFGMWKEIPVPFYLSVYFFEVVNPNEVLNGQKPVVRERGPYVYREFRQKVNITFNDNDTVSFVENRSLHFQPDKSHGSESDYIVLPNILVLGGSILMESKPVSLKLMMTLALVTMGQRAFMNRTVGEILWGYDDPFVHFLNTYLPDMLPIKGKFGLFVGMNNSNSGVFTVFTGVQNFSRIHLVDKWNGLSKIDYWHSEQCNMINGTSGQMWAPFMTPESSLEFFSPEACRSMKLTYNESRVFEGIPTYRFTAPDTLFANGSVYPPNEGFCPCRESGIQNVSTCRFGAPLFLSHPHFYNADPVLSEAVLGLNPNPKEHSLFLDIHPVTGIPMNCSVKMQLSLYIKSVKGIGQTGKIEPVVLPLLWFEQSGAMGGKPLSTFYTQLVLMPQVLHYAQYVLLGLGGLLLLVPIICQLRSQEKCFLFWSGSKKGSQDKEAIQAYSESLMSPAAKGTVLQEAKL
# dFosB act-2 – delta FosB (mouse) homodimer activation | 2,400 tested, under 10 active | purified delta FosB, TAMRA-CDK5 oligo fluorescence polarization; normalised: neutral wells 0, positive control 100 | shares compounds with dFosB act-1 | activation, % at 24.9 µM;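 active means highest replicate activation at or above 34% and every replicate reaching that threshold; inconclusive means meets only one of the two criteria; inactive means meets neither criterion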;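 further: higher polarization means more probe DNA bound by delta FosB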
# Starred values were filed as active, the others as inactive; ? = inconclusive; · = no result given. Only some compounds are listed: those with a hit (about 2.1% of all), similar ones and a draw of the others.
SMILES,dFosB act-1,CDK5 inh,SR-BI uptake up,PKA-R1A act,PKA-R2B activ,SR-BI DiI inh,dFosB act-2
Cc1ccc2nc(-c3ccc(SCC(=O)Nc4nc(C)cs4)nc3)[nH]c2c1,33*,-1,-15,-6,-17,15,5
O=C(N/N=C\c1cc([N+](=O)[O-])ccc1N1CCOCC1)c1ccccn1,9,1,-6,5,-4,6,·
COc1ccc(CNS(=O)(=O)c2ccc(S(=O)(=O)N3CCCCC3)cc2)cc1,41*,-2,-6,9,-8,6,1
OCCNc1nc2ccccc2nc1NCCO,-7,-1,3,0,5,-3,·
ClCCn1cnc2c(SCc3ccccc3)ncnc21,-6,0,-2,0,-7,2,·
O=[N+]([O-])c1ccc(CN2CCN(c3ccc(Cl)cc3)CC2)o1,-5,0,0,0,0,0,·
Cc1ccc(C(=O)NCCc2nnc3ccc(NCc4ccc5c(c4)OCO5)nn23)cc1,51*,-1,-7,-4,0,7,-2
O=C(/C=C/c1cn(-c2ccccc2)nc1-c1ccccc1)Nc1ccc(C(=O)O)cc1,-52,-7,1,-8,-15,-1,·
COc1ccc(/C=N/NC(=O)c2cc(-c3ccc4c(c3)OCO4)n[nH]2)cc1OC,73*,-1,-31,4,6,31,-4
Cc1ccc(NC(=O)CCCc2ccccc2)c([N+](=O)[O-])c1,3,-1,-17,-4,-4,17,·
O=C(Nc1nc2c(Cl)ccc(Cl)c2s1)C1CC1,28*,1,-26,15,-1,26,0
Cc1ccc(C)c(NC(=O)CCC(=O)NNC(=O)COc2cc(C)ccc2C)c1,36*,0,-19,-1,-8,19,-2
CS(=O)(=O)N(CC(=O)Nc1c(F)cccc1F)c1ccc(C23CC4CC(CC(C4)C2)C3)cc1,54*,-3,3,4,-5,-3,-6
CC(=O)c1ccc(OCC(O)CN2CCN(CCN3C(=O)c4cccc5cccc(c45)C3=O)CC2)cc1 (configuration not stated),38*,1,-35,2,12,35,-5
Cc1cc(=O)[nH]c(SCC(=O)Nc2nnc(CC(C)C)s2)n1,-3,-1,8,-14,-3,-8,·
COc1ccc(S(=O)(=O)N2CCOCC2)cc1NC(=O)CN1C(=O)NC2(CCC(C)CC2)C1=O (configuration not stated),·,·,·,1,-7,·,·
CCCCCCCCCCOC(=O)Cn1c(COc2ccc(Cl)cc2)[n+](C)c2ccccc21,-118,1,-5,-13,1,5,·
O=C(CSc1nnnn1-c1ccccc1)Nc1nsc(-c2ccc(Cl)cc2)n1,58*,2,-4,-2,7,4,2
COc1ccc(S(=O)(=O)N2CCCCCC2)cc1C(=O)N1CCN(c2ccccc2O)CC1,-13,0,-1,4,-2,1,·
Cc1ccc(S(=O)(=O)N2CCN(C(=O)COC(=O)/C=C/c3ccc([N+](=O)[O-])cc3)CC2)c(C)c1,24*,1,5,-21,-6,-5,-3
CCCCS(=O)(=O)N1CCCC(C(=O)NCCc2ccccc2)C1 (configuration not stated),1,1,-16,-10,-13,16,·
C/C(=N/NC(=O)c1ccc2c(c1)OCO2)c1ccc(NC(=O)C(F)(F)F)cc1,28*,0,8,-5,-8,-8,1
COc1ccccc1NC(=O)C(C)OC(=O)Cc1ccsc1 (configuration not stated),9,-1,15,-12,-11,-15,·
COc1ccc(COC(=O)c2ccc(S(=O)(=O)N3CCC(C)CC3)cc2)cc1,19*,1,-3,-9,-6,3,0
CCOc1ccc(S(=O)(=O)N2CCCCC2)cc1NC(=O)Cc1cccc(C(F)(F)F)c1,-12,0,23,-6,-12,-23,·
SMILES,dFosB act-1,CDK5 inh,SR-BI uptake up,PKA-R1A act,PKA-R2B activ,SR-BI DiI inh,dFosB act-2
Cc1ccc2[nH]c3c(=O)n(CC(=O)NCc4ccco4)ncc3c2c1,26*,-1,0,-1,-4,0,2
Nc1nc(NCc2ccco2)nc(Nc2ccccc2)c1[N+](=O)[O-],0,-1,9,0,4,-9,·
O[C@@H]1CN(CC2CCCCC2)[C@@H](c2ccccc2)C[C@H]1n1cc(-c2ccc(F)cc2)nn1,·,·,·,-5,0,·,·
COc1ccc(OC(C)C(=O)NC2CCCCCC2)cc1 (configuration not stated),-5,-7,-11,-4,-14,11,·
O=C(CCN1C(=O)C2CCCCC2C1=O)Nc1ccc(F)c(F)c1F (configuration not stated),-4,-3,-1,-2,-2,1,·
NS(=O)(=O)c1ccc(NC(=O)/C=C/c2cn(-c3ccccc3)nc2-c2cccc(Cl)c2)cc1,142*,-1,-34,1,0,34,2
O=C(O)c1cccc(S(=O)(=O)Nc2ccccc2Oc2ccccc2)c1,·,·,·,-8,7,·,·
O=C(CSc1nnc(NC(=O)c2cccc(F)c2)s1)NC1CCCC1,60*,0,·,2,0,·,1
O=C(CSc1nnc(SCc2ccc(Cl)cc2)s1)N/N=C/c1c[nH]c2ccccc12,38*,-2,·,-12,-9,·,5
COc1ccc(S(=O)(=O)N(C)C[C@H]2Oc3c(NC(=O)Nc4ccc(C(F)(F)F)cc4)cccc3C(=O)N([C@H](C)CO)C[C@@H]2C)cc1,66*,-1,49,-10,-1,-49,0
COc1cc2ccccc2cc1C(=O)Nc1nccs1,-24,0,-53,-5,0,53,·
Cc1ccc(Cl)cc1NC(=O)C(=O)N/N=C/c1ccc2c(c1)OCO2,40*,-1,-7,-14,-1,7,-1
Cc1ccc(C)c(NC(=O)Cn2nnc(C(=O)NCc3ccco3)c2N)c1,30*,1,-5,-3,10,5,-5
Cc1csc(NC(=O)COc2ccc3c(C)cc(=O)oc3c2)n1,54*,0,-11,-9,-3,11,4
CC(C)Cc1nnc(NC(=O)CSc2nc(-c3ccccc3)cc(=O)[nH]2)s1,49*,1,9,-3,-8,-9,1
O=C(Cc1ncc(C(F)(F)F)cc1Cl)NNc1cccc(F)n1,0,1,-6,0,4,6,·
O=C(N/N=C/c1ccc2c(c1)OCO2)c1ccc(NC(=O)c2ccc(F)cc2)cc1,103*,1,·,7,2,·,-1
